Results: ChEMBL document CHEMBL5724801, “EUbOPEN Chemogenomics Library - Multiplex” (2024)
Values joined by “and” are separate entries in the source; they are usually repeats but may differ in a detail not shown here. Equal entries are not always repeated.

Tested on: U2OS
Test: Multiplex assay against U2OS
Assay type: toxicity, cell-based
Settings: human
Outline: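 With compound added, live cells were imaged on a CQ1 microscope at 37°C and 5% CO2; staining with Hoechst33342, BioTracker Green Microtubule Cytoskeleton Dye, MitoTracker Red and Annexin V Alexa Fluor 680 had been done at seeding. The CellPathfinder machine-learning gating scheme split cells into Hoechst high-intensity objects or normal cells, normal cells into healthy, pyknosed or fragmented nuclei, and pyknosed cells into mitotic or apoptotic. The tubulin, mitochondrial-mass and membrane-permeability phenotypes are per cents of healthy-nucleus cells.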

[1] = 12 h, 1 µM, compound concentration 1 uM
[2] = 12 h, 10 µM, compound concentration 10 uM
[3] = 24 h, 1 µM, compound concentration 1 uM
[4] = 24 h, 10 µM, compound concentration 10 uM
[5] = 48 h, 1 µM, compound concentration 1 uM
[6] = 48 h, 10 µM, compound concentration 10 uM

CC(C)(C)c1cc(C(C)(C)C)c(NC(=O)c2c[nH]c3ccccc3c2=O)cc1O [IVACAFTOR]
Population Apoptotic (%) [1]: 36.36% and 31.58%
Population Fragmented Nuclei (%) [1]: 1.43% and 1.95%
Population Healthy Nuclei (%) [1]: 92.26% and 85.71%
Population Hoechst High Intensity Objects (%) [1]: 0%
Population Membrane Permeable-Phenotype (%) [1]: 0.62% and 0.76%
Population Mitochondria Different-Phenotype (%) [1]: 0% and 7.58%
Population Mitotic Cells (%) [1]: 63.64% and 68.42%
Population Normal (%) [1]: 100%
Population Pyknosed Nuclei (%) [1]: 6.3% and 12.34%
Population Tubulin-Different-Phenotype (%) [1]: 0.62% and 0%
Total Cell Count [1]: 349 and 154
Population Apoptotic (%) [2]: 44.16% and 30.95%
Population Fragmented Nuclei (%) [2]: 2.96% and 8.38%
Population Healthy Nuclei (%) [2]: 74.26% and 66.47%
Population Hoechst High Intensity Objects (%) [2]: 0%
Population Membrane Permeable-Phenotype (%) [2]: 3.59% and 13.51%
Population Mitotic Cells (%) [2]: 55.84% and 69.05%
Population Normal (%) [2]: 100%
Population Pyknosed Nuclei (%) [2]: 22.78% and 25.15%
Population Tubulin-Different-Phenotype (%) [2]: 10.76% and 1.8%
Total Cell Count [2]: 338 and 167
Population Apoptotic (%) [3]: 22.95% and 40%
Population Fragmented Nuclei (%) [3]: 1.83% and 3.23%
Population Healthy Nuclei (%) [3]: 85.77% and 86.02%
Population Hoechst High Intensity Objects (%) [3]: 0%
Population Membrane Permeable-Phenotype (%) [3]: 0.24% and 1.88%
Population Mitochondria Different-Phenotype (%) [3]: 0% and 6.88%
Population Mitotic Cells (%) [3]: 77.05% and 60%
Population Normal (%) [3]: 100%
Population Pyknosed Nuclei (%) [3]: 12.4% and 10.75%
Population Tubulin-Different-Phenotype (%) [3]: 0.71% and 0%
Total Cell Count [3]: 492 and 186
Population Apoptotic (%) [4]: 51.81% and 29.41%
Population Fragmented Nuclei (%) [4]: 3.33% and 6.94%
Population Healthy Nuclei (%) [4]: 75.38% and 63.58%
Population Hoechst High Intensity Objects (%) [4]: 0%
Population Mitotic Cells (%) [4]: 48.19% and 70.59%
Population Normal (%) [4]: 100%
Population Pyknosed Nuclei (%) [4]: 21.28% and 29.48%
Population Tubulin-Different-Phenotype (%) [4]: 8.84% and 7.27%
Total Cell Count [4]: 390 and 173
Population Apoptotic (%) [5]: 47.3% and 42.86%
Population Fragmented Nuclei (%) [5]: 2.51% and 4.1%
Population Healthy Nuclei (%) [5]: 89.07% and 81.57%
Population Hoechst High Intensity Objects (%) [5]: 0%
Population Membrane Permeable-Phenotype (%) [5]: 0.13% and 0.84%
Population Mitochondria Different-Phenotype (%) [5]: 0% and 5.86%
Population Mitotic Cells (%) [5]: 52.7% and 57.14%
Population Normal (%) [5]: 100%
Population Pyknosed Nuclei (%) [5]: 8.43% and 14.33%
Population Tubulin-Different-Phenotype (%) [5]: 0.64% and 1.67%
Total Cell Count [5]: 878 and 293
Population Apoptotic (%) [6]: 55% and 62.65%
Population Healthy Nuclei (%) [6]: 75.09% and 44.95%
Population Hoechst High Intensity Objects (%) [6]: 0% and 0.5%
Population Membrane Permeable-Phenotype (%) [6]: 2.72% and 10.11%
Population Mitotic Cells (%) [6]: 45% and 37.35%
Population Normal (%) [6]: 100% and 99.5%
Population Pyknosed Nuclei (%) [6]: 22.3% and 41.92%
Population Tubulin-Different-Phenotype (%) [6]: 11.88% and 16.85%
Total Cell Count [6]: 538 and 199

CN1[C@@H](CC(=O)c2ccccc2)CCC[C@H]1C[C@H](O)c1ccccc1.Cl [LOBELINE HYDROCHLORIDE]
Population Apoptotic (%) [1]: 43.24% and 34.78%
Population Fragmented Nuclei (%) [1]: 1.42% and 2.51%
Population Healthy Nuclei (%) [1]: 88.07% and 85.93%
Population Hoechst High Intensity Objects (%) [1]: 0%
Population Membrane Permeable-Phenotype (%) [1]: 0.97% and 2.34%
Population Mitochondria Different-Phenotype (%) [1]: 0% and 6.43%
Population Mitotic Cells (%) [1]: 56.76% and 65.22%
Population Normal (%) [1]: 100%
Population Pyknosed Nuclei (%) [1]: 10.51% and 11.56%
Population Tubulin-Different-Phenotype (%) [1]: 0.65% and 0.58%
Total Cell Count [1]: 352 and 199
Population Apoptotic (%) [2]: 42.42% and 20%
Population Fragmented Nuclei (%) [2]: 1.15% and 1.84%
Population Healthy Nuclei (%) [2]: 91.26% and 82.82%
Population Hoechst High Intensity Objects (%) [2]: 0%
Population Membrane Permeable-Phenotype (%) [2]: 1.76% and 8.15%
Population Mitotic Cells (%) [2]: 57.58% and 80%
Population Normal (%) [2]: 100%
Population Pyknosed Nuclei (%) [2]: 7.59% and 15.34%
Population Tubulin-Different-Phenotype (%) [2]: 4.03% and 5.19%
Total Cell Count [2]: 435 and 163
Population Apoptotic (%) [3]: 44.64% and 46.88%
Population Fragmented Nuclei (%) [3]: 0.81% and 1.97%
Population Healthy Nuclei (%) [3]: 87.88% and 85.43%
Population Hoechst High Intensity Objects (%) [3]: 0%
Population Membrane Permeable-Phenotype (%) [3]: 0.46% and 2.76%
Population Mitochondria Different-Phenotype (%) [3]: 0% and 6.91%
Population Mitotic Cells (%) [3]: 55.36% and 53.12%
Population Normal (%) [3]: 100%
Population Pyknosed Nuclei (%) [3]: 11.31% and 12.6%
Population Tubulin-Different-Phenotype (%) [3]: 0.69% and 0.92%
Total Cell Count [3]: 495 and 254
Population Apoptotic (%) [4]: 28.79% and 39.39%
Population Fragmented Nuclei (%) [4]: 0.84% and 0.51%
Population Healthy Nuclei (%) [4]: 88.01% and 82.74%
Population Hoechst High Intensity Objects (%) [4]: 0%
Population Membrane Permeable-Phenotype (%) [4]: 0.96% and 1.23%
Population Mitotic Cells (%) [4]: 71.21% and 60.61%
Population Normal (%) [4]: 100%
Population Pyknosed Nuclei (%) [4]: 11.15% and 16.75%
Population Tubulin-Different-Phenotype (%) [4]: 2.11% and 2.45%
Population Apoptotic (%) [5]: 42.67% and 32.61%
Population Fragmented Nuclei (%) [5]: 2.46% and 2.85%
Population Healthy Nuclei (%) [5]: 89.17% and 86.22%
Population Hoechst High Intensity Objects (%) [5]: 0%
Population Membrane Permeable-Phenotype (%) [5]: 0.75% and 0.83%
Population Mitochondria Different-Phenotype (%) [5]: 0.13% and 5.79%
Population Mitotic Cells (%) [5]: 57.33% and 67.39%
Population Normal (%) [5]: 100%
Population Pyknosed Nuclei (%) [5]: 8.37% and 10.93%
Population Tubulin-Different-Phenotype (%) [5]: 1.25% and 0.55%
Total Cell Count [5]: 896 and 421
Population Apoptotic (%) [6]: 41.41% and 48.72%
Population Fragmented Nuclei (%) [6]: 1.94% and 1.9%
Population Healthy Nuclei (%) [6]: 88.91% and 85.76%
Population Hoechst High Intensity Objects (%) [6]: 0%
Population Membrane Permeable-Phenotype (%) [6]: 1.66% and 1.85%
Population Mitochondria Different-Phenotype (%) [6]: 0.31% and 8.86%
Population Mitotic Cells (%) [6]: 58.59% and 51.28%
Population Normal (%) [6]: 100%
Population Pyknosed Nuclei (%) [6]: 9.15% and 12.34%
Population Tubulin-Different-Phenotype (%) [6]: 1.77% and 2.21%
